Screening results deposited in PubChem BioAssay by Johns Hopkins Ion Channel Center.
RGS4 pot – potentiators or activators of RGS4; HEK293 M3R/inducible RGS4, carbachol calcium flux Fluo4; hits give low values; B-score at 10 µM; 0.92% of 310,000 active; AID 463111;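 active means B-score of the integrated calcium signal more than 4 SD below the library mean, with starting fluorescence not abnormally high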;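 further: negative B-score means reduced calcium response which marks RGS4 activation or potentiation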
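Assay system: Inducible-RGS4 HEK293 cells carrying M3 receptor | Schedule: Compound preincubation 20 min at room temperature before agonist | Signal: Kinetic calcium fluorescence imaging with Fluo4-AM dye, 2 µM | Read-out basis: B score from integrated fluorescence ratio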
MrgX1 antag – human MrgX1 receptor antagonism, primary screen; 1.3% of 310,000 active; B-score at 10 µM; MRGX1-HEK293 calcium flux, Fluo-4, BAM8-22 antagonism; hits give low values; Q96LB2;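 active means calcium-response B-score plate-corrected more than 3 library SD below zero, starting fluorescence within 5 deviations, no agonist response on first addition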;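 further: peak minus trough fluorescence over baseline after final BAM8-22 challenge near maximal dose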
Target sequence (Q96LB2 whole entry, looked up): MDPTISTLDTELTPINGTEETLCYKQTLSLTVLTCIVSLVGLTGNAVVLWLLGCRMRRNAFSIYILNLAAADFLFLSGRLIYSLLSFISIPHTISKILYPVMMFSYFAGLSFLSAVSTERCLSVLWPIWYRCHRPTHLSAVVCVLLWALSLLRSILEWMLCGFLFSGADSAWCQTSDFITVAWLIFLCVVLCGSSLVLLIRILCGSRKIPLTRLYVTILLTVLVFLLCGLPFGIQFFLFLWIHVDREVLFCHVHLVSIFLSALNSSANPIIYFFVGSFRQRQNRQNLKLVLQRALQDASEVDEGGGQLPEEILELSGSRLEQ
MrgX1 PAM – human MrgX1 positive allosteric modulation, primary screen; Q96LB2; MrgX1-HEK293, Fluo-4 calcium flux, FDSS; hits give high values; B-score at 10 µM; 0.63% of 310,000 active;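 active means plate-corrected calcium response at least 3 library SD above typical, normal starting fluorescence, not activating the receptor alone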;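 further: compound read alongside a low EC10 to EC30 dose of BAM8-22 agonist; peak minus trough fluorescence over baseline measured at the second addition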
MrgX1 ag – agonists of human MrgX1 receptor | MrgX1-HEK293 cells, Fluo-4 calcium fluorescence, agonist mode; hits give high values | B-score at 10 µM | 0.44% of 310,000 active;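 active means calcium response B-score plate-corrected fluorescence ratio at least 3 library SD, with starting fluorescence B-score inside 5 SD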
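Assay system: stable human MrgX1 HEK293 cell line. Quantity: 15,000 cells per well. Schedule: cells plated overnight, dye loaded 0.5 h 37 °C, 0.5 h room temperature. Detection: Fluo-4 NW calcium-flux fluorescence, kinetic read. Read-out basis: peak-minus-minimum fluorescence over baseline, converted to B scores. Control set: positive and negative control wells on each plate.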
RGS4 block – human RGS4 inhibition; 0.45% of 310,000 active; P49798; HEK293 M3R/RGS4 inducible, Fluo-4 calcium flux; hits give high values; triggered by carbachol at its EC20; AID 463165; B-score at 10 µM;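 active means B-score, a plate-corrected calcium signal, over three deviations above library mean, with baseline fluorescence within five deviations of library mean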;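 further: RGS4 expression induced by doxycycline in cells with stable M3 receptor; B-score is computed from the integrated fluorescence ratio over baseline after carbachol; higher B-score means a larger calcium signal and so more RGS4 inhibition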
Target sequence (P49798 whole entry, looked up): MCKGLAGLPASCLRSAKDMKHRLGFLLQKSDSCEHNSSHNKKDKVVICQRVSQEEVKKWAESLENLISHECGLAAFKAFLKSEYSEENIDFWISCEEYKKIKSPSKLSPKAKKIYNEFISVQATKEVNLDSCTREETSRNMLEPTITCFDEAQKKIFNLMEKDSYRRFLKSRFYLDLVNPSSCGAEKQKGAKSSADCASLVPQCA
RGS4 inh valid – validation of RGS4 inhibitors; 65% of 1,700 active; AID 492999; HEK293 M3R/RGS4, carbachol calcium Fluo-4 fluorescence; carbachol added at its EC20; 0 = buffer wells, 100 = carbachol control; calcium response, % at 10 µM; shares compounds with RGS4 block;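 active means duplicate-averaged calcium response above the buffer-only control mean plus 5 SD of those controls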;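 further: integrated fluorescence ratio F max minus min over baseline F0; higher response in RGS4-induced cells means RGS4 inhibition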
M3R Ca ctr – non-induced cell nonspecific activity of RGS4 inhibitors; activity (percent), % at 10 µM; shares compounds with RGS4 block; 20% of 1,900 active; HEK293 M3R non-induced, carbachol calcium Fluo-4; submaximal (EC20) carbachol stimulus; buffer wells 0%, carbachol control wells 100%; call rule not given here;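 further: RGS4 induction absent so cells express M3R without RGS4; higher means more calcium signal and flags a non-specific hit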
RGS4 inh ctr2 – second RGS4 inhibitor counter-screen in uninduced cells lacking carbachol. calcium response (agonist-mode artifact), % at 10 µM. shares compounds with RGS4 block. HEK293 M3R/RGS4 non-induced, Fluo-4 calcium, no carbachol; normalised: buffer wells 0%, carbachol wells 100%. 22% of 1,900 active;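 active means duplicate-averaged calcium rise in uninduced cells above buffer wells' mean plus 5 SD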
Of the large screens only hits and unclear results are named; the others gave an inactive call (follow-up assays come after a bar, where shown). Rows were chosen to be rich in hits. Some 3.5% of all compounds tested hit in one or more screens of this group.

COC(=O)c1cn(NC(=O)Cc2ccccc2Br)c(=O)c2ccccc12	none
Cc1cccc(NC(=O)Nc2cc(C)cc(C)n2)c1	none
O=S(=O)(Cc1noc(-c2ccc(Cl)cc2)n1)Cc1ccco1	none
CC1CCN(c2c(NCC3CCC(C(=O)NCc4ccccc4)CC3)c(=O)c2=O)CC1 (stereo unspecified)	none | M3R Ca ctr inactive | RGS4 inh ctr2 inactive
Cc1cccc(-n2c3nc(=O)[nH]c(=O)c-3cc3c(C)nn(-c4ccccc4)c32)c1C	RGS4 block 7 | RGS4 inh valid inactive | M3R Ca ctr inactive | RGS4 inh ctr2 inactive
CCOC(=O)C1CCN(Cc2cc(=O)oc3cc(C)c(Cl)cc23)CC1	RGS4 block 9.3 | RGS4 inh valid 5.0% | M3R Ca ctr inactive | RGS4 inh ctr2 inactive
CCOc1ccc(/C(O)=C2/C(=O)C(=O)N(c3nc(C)c(C)s3)C2c2ccco2)cc1 (stereo unspecified)	none | M3R Ca ctr inactive | RGS4 inh ctr2 inactive
O=C1N/C(=C/c2cccn2-c2ccccc2)C(=O)N1Cc1ccc(F)cc1	none
CCOC(=O)[C@@H]1[C@H]2COc3ccc(Br)cc3[C@@H]2N2C(=O)N(c3ccc(Cl)cc3)C(=O)[C@]12C	none | M3R Ca ctr inactive | RGS4 inh ctr2 inactive
COC(=O)C(C)Sc1nc2c(c(=O)n(C)c(=O)n2C)n1CCC(C)C (stereo unspecified)	none
CC(C)(C)C1CCC(C(=O)OCC(=O)N2CCN(C(=O)c3ccco3)CC2)CC1 (stereo unspecified)	none
C/C(=N\NC(=O)C1(C)NC(C)(C)Cc2ccccc21)c1ccccc1 (stereo unspecified)	none
CC(=O)OCCNc1cc(Sc2nc3ccccc3[nH]2)c2nonc2c1[N+](=O)[O-]	RGS4 block 15 | RGS4 inh valid 6.5% | M3R Ca ctr inactive | RGS4 inh ctr2 inactive
CC(=O)Nc1nc(-c2ccc3ccccc3c2)cs1	RGS4 block 5.1 | RGS4 inh valid inactive | M3R Ca ctr inactive | RGS4 inh ctr2 inactive
Cc1csc(NC(=O)CSCC(=O)O)c1-c1nc2ccccc2s1	RGS4 block 11 | RGS4 inh valid 34% | M3R Ca ctr 50% | RGS4 inh ctr2 inactive
CCCCCCN(C(=O)CCCCCN1C(=O)NC(c2ccc(-c3ccccc3)cc2)C(C(=O)OCc2ccccc2)=C1C)C(C(=O)NCCCC)c1ccccc1 (stereo unspecified)	none (no result: MrgX1 antag, MrgX1 PAM, MrgX1 ag)
COc1cccc(CNC(=O)CCC2CCCN(C(=O)C3=CC(=O)CC(C)(C)O3)C2)c1 (stereo unspecified)	none
CC1(C)CC(=O)C(=Cc2cn(-c3ccccc3)nc2-c2ccccc2)C(=O)C1	none | RGS4 inh valid inactive | M3R Ca ctr inactive | RGS4 inh ctr2 inactive
O=C(C1=C(O)C(=O)N(Cc2ccco2)C1c1cccc(O)c1)c1ccco1 (stereo unspecified)	RGS4 block 4.7 | RGS4 inh valid 5.5% | M3R Ca ctr inactive | RGS4 inh ctr2 inactive
Cc1ccc(C)c(SCC(=O)Nc2cccnc2Cl)c1	none
COc1cc2c(cc1OC)C(CSc1ccccc1C(=O)O)=NC(C)(C)C2	RGS4 block 5.6 | RGS4 inh valid 9.5% | M3R Ca ctr inactive | RGS4 inh ctr2 inactive
CC(/C=N/NC(=O)c1n[nH]c2c1CCC2)=C\c1ccccc1	none | RGS4 inh valid inactive | M3R Ca ctr inactive | RGS4 inh ctr2 inactive
COC(=O)c1sccc1NC(=O)c1cc(-c2cc(C)ccc2C)nc2ccccc12	none
CCOc1ccc(C(=O)CC(Sc2ccc(C)cc2)C(=O)O)cc1 (stereo unspecified)	none | RGS4 inh valid inactive | M3R Ca ctr inactive | RGS4 inh ctr2 inactive
Clc1ccc(OCCN2CCOCC2)cc1	none
Cc1cc(C)c(NC(=O)C2CCCO2)c(C)c1NC(=O)C1CCCO1 (stereo unspecified)	none
COc1ccc(Br)cc1CN1CCSCC1	none
O=C(CSc1nnc(SCc2cccc3ccccc23)s1)N/N=C/c1c[nH]c2ccccc12	RGS4 block 4.7 | RGS4 inh valid 20% | M3R Ca ctr inactive | RGS4 inh ctr2 inactive
O=C(CCN1CCN(c2ccccc2)CC1)c1ccc(Br)cc1	RGS4 block 27 | RGS4 inh valid 16% | M3R Ca ctr inactive | RGS4 inh ctr2 inactive
CCOC(=O)C1=C(COC(=O)/C=C/c2ccco2)NC(=O)NC1C (stereo unspecified)	none
O=C(NCc1ccc(Cl)cc1)c1cccc(NC(=O)c2ccccc2)c1	none
COc1cccc(NC(=O)c2ccccc2Br)c1	none
N#C/C(=C\c1ccccc1OCc1ccc(C(=O)O)cc1)C(=O)Nc1ccc(O)cc1	RGS4 block 6.91 | RGS4 inh valid 13.5% | M3R Ca ctr inactive | RGS4 inh ctr2 inactive
Cc1[nH]n(-c2ccccc2)c(=O)c1C(C[N+](=O)[O-])c1ccc(F)cc1 (stereo unspecified)	none | M3R Ca ctr inactive | RGS4 inh ctr2 7.5%
COc1cccc(C(=O)NCCC(=O)NCc2cc(=O)n(C)c(=O)n2C)c1	none
O=C(c1cc(-c2ccccc2)n[nH]1)N1CCc2c([nH]c3ccccc23)C1c1ccccn1 (stereo unspecified)	RGS4 block 7.3 | RGS4 inh valid 27% | M3R Ca ctr 30% | RGS4 inh ctr2 inactive
CCC1(CC)Cc2ccccc2C(=O)N1	none
O=C(c1nnsc1S(=O)c1ccc(Cl)cc1)N1CCOCC1 (stereo unspecified)	RGS4 block 7.14 (no result: MrgX1 antag, MrgX1 PAM, MrgX1 ag) | RGS4 inh valid 31.0% | M3R Ca ctr inactive | RGS4 inh ctr2 23.5%
N#Cc1c(Cl)c(Cl)c2nnc(-c3ccc(Br)cc3)n2c1Cl	RGS4 block 6 | RGS4 inh valid 8.0% | M3R Ca ctr inactive | RGS4 inh ctr2 11%
COc1cc(/C=C2\S/C(=N/S(=O)(=O)c3ccccc3)NC2=O)c([N+](=O)[O-])cc1OC	RGS4 block 6.8 | RGS4 inh valid 30% | M3R Ca ctr 68% | RGS4 inh ctr2 inactive
CN(C)c1ccc(/C=C(\NC(=O)c2ccccc2)C(=O)NCc2cccnc2)cc1	none | RGS4 inh valid inactive | M3R Ca ctr inactive | RGS4 inh ctr2 inactive
N#Cc1c(C(F)(F)F)cc(Cc2ccccc2)nc1SCC(=O)NCC(=O)O	none
N#CC1=C(N)N=C(SCc2cccc3ccccc23)C(C(N)=O)C12CCCCC2 (stereo unspecified)	RGS4 block 5.9 | RGS4 inh valid 16% | M3R Ca ctr inactive | RGS4 inh ctr2 inactive
CC(C)/C=C1\CC/C(=C\c2cccnc2)C1=O	none | M3R Ca ctr inactive | RGS4 inh ctr2 inactive
